Drawing on ChEMBL document CHEMBL4480406, “Discovery of an SSTR2-Targeting Maytansinoid Conjugate (PEN-221) with Potent Activity in Vitro and in Vivo” (J Med Chem, 2019), this text covers Ki, IC50 and Drug uptake for 16 compounds.

pIC50, pKi: −log10 of the molar value. Where a SMILES comes first, the peptide text is derived from it. [ ]: non-standard residue; d: D form. The star is where a group is joined. Dolaproine = CO[C@@H]([C@@H]1CCCN1)[C@@H](C)C(=O)O; Dil = CC[C@H](C)[C@H](NC)[C@@H](CC(=O)O)OC; X1 = C[C@@H](N*)[C@@H](O)c1ccccc1; NMeV = CN[C@H](C(=O)O)C(C)C

Data set [1] concerns the target Somatostatin receptor type 2 (Homo sapiens, UniProt P30874). Put plainly: Displacement of [125I]somatostatin from human SSTR2 expressed in CHO-K1 cell membranes after 240 mins. In outline: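 Membranes from CHO-K1 cells stably expressing human SSTR2, prepared in modified HEPES pH 7.4. Nonspecific binding was defined with 1 µM somatostatin. Bound ligand was measured by filtration, 3 washes and counting. Six test concentrations were run, top 10 nM, in five-fold dilutions.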

In data set [2] the test system is NCI-H524. Put plainly: Cytotoxicity in human NCI-H524 cells pre-incubated for 2 hrs in presence of 100 uM octreotide followed by compound wash out and subsequently incubated for 70 hrs by Cell Titer Glo assay. The format is functional, cell-based. In outline: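 Octreotide receptor-blockade variant: NCI-H524 cells (5,000/well) were pretreated with octreotide acetate for 30 min, then given compound for 2 h in a ten-point three-fold series.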

For data set [3], the system named is NCI-H524. As to the kind of experiment: Cytotoxicity in human NCI-H524 cells pre-incubated for 2 hrs followed by compound wash out and subsequently incubated for 70 hrs by Cell Titer Glo assay. The format is functional, cell-based. In outline:
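Cells were then spun, washed with fresh medium, resuspended and grown a further 70 h. Proliferation was read by CellTiter-Glo luminescence, and % inhibition calculated relative to vehicle. IC50 came from a four-parameter nonlinear fit.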

Data set [4] can be described thus: Drug uptake in tumor of CrTac:NCr-Foxn1nu mouse xenografted with human NCI-H69 cells assessed as DM1 level at 1 mg/kg, iv measured after 24 hrs by LC-MS/MS analysis relative to DM1 alone. The format is ADME, organism-based, Neoplasm. To be noted: in vivo. In outline:
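NCI-H69 subcutaneous tumors of 250-600 mm3 in nude mice, groups of 3, dosed i.v. Free DM1 was given in 10% propylene glycol/WFI, conjugates in 10% propylene glycol/5 mM citrate pH 4. Tumors were excised at 24 h and homogenized 1:4 (w/v) in 0.1 M ammonium bicarbonate pH 8.0. Homogenate was reduced with TCEP in acetonitrile (15 min, 37 °C), capped with 0.2 M NEM (15 min, 37 °C), and DM1-NEM quantified by LC-MS/MS against standards in blank tumor homogenate. Values were normalized to DM1 dose.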

Chain of Somatostatin receptor type 2 (P30874 whole entry): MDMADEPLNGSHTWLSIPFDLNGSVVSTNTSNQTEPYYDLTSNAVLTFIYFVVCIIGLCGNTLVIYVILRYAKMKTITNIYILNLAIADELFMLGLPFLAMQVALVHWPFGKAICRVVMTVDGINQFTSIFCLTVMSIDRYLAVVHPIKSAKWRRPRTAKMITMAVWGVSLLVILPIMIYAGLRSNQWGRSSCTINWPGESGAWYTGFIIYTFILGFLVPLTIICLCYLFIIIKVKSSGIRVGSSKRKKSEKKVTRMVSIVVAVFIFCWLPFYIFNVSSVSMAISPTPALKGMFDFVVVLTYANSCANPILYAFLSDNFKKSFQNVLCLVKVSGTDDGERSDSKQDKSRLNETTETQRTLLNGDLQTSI

The compound `COc1cc2cc(c1Cl)N(C)C(=O)C[C@H](OC(=O)[C@H](C)N(C)C(=O)CCSSCCNC(=O)[C@@H]1CSSC[C@H](NC(=O)[C@H](N)Cc3ccccc3)C(=O)N[C@@H](Cc3ccc(O)cc3)C(=O)N[C@H](Cc3c[nH]c4ccccc34)C(=O)N[C@@H](CCCCN)C(=O)N[C@@H]([C@@H](C)O)C(=O)N1)[C@@]1(C)O[C@H]1[C@H](C)[C@@H]1C[C@@](O)(NC(=O)O1)[C@H](OC)/C=C/C=C(\C)C2` gave a pKi in data set [1] of 10.21. Moreover, the results for the negative logarithm of the IC50 (pIC50) in data set [2] and in data set [3] were 6.16 and 8.00, respectively.
Take `COc1cc2cc(c1Cl)N(C)C(=O)C[C@H](OC(=O)[C@H](C)N(C)C(=O)CCSSCCOc1ccc(C[C@@H](N)C(=O)N[C@H]3CSSC[C@@H](C(=O)N[C@H](C(=O)O)[C@@H](C)O)NC(=O)[C@H]([C@@H](C)O)NC(=O)[C@H](CCCCN)NC(=O)[C@@H](Cc4c[nH]c5ccccc45)NC(=O)[C@H](Cc4ccc(O)cc4)NC3=O)cc1)[C@@]1(C)O[C@H]1[C@H](C)[C@@H]1C[C@@](O)(NC(=O)O1)[C@H](OC)/C=C/C=C(\C)C2`: in data set [1], the negative logarithm of the Ki (pKi) was 10.82. For the same compound, the Drug uptake entry in data set [4] is reported as “Active”. Also, the negative-log IC50 (pIC50) in data set [2] is 6.70; in data set [3], 7.82.
On to `CC[C@H](C)[C@@H]([C@@H](CC(=O)N1CCC[C@H]1[C@H](OC)[C@@H](C)C(=O)N[C@H](C)[C@@H](O)c1ccccc1)OC)N(C)C(=O)[C@@H](NC(=O)[C@H](C(C)C)N(C)C(=O)OCCSSC[C@H](NC(=O)[C@@H]1CSSC[C@H](NC(=O)[C@H](N)Cc2ccccc2)C(=O)N[C@@H](Cc2ccc(O)cc2)C(=O)N[C@H](Cc2c[nH]c3ccccc23)C(=O)N[C@@H](CCCCN)C(=O)N[C@@H]([C@@H](C)O)C(=O)N1)C(N)=O)C(C)C`, for which the negative-log Ki (pKi) in data set [1] was 9.74. Besides, the pIC50 was 5.85 in data set [2] and 5.90 in data set [3].
`CO[C@H]1C(=O)[C@]2(C)[C@@H](OC)C[C@H]3OC[C@@]3(OC(C)=O)[C@H]2[C@H](OC(=O)c2ccccc2)[C@]2(O)C[C@H](OC(=O)[C@H](O)[C@@H](NC(=O)OC(C)(C)C)c3ccccc3)C(C)=C1C2(C)C` [CABAZITAXEL] showed a pIC50 in data set [3] of 9.59.
In data set [1], `COc1cc2cc(c1Cl)N(C)C(=O)C[C@H](OC(=O)[C@H](C)N(C)C(=O)CCSC1CC(=O)N(CCCNC(=O)CNC(=O)[C@H](CC(C)C)NC(=O)[C@H](Cc3ccccc3)NC(=O)CNC(=O)CCCCCN3C(=O)CC(SCCCN[C@H](Cc4ccccc4)C(=O)N[C@H]4CSSC[C@@H](C(=O)N[C@H](CO)[C@@H](C)O)NC(=O)[C@H]([C@@H](C)O)NC(=O)[C@H](CCCCN)NC(=O)[C@@H](Cc5c[nH]c6ccccc56)NC(=O)[C@H](Cc5ccccc5)NC4=O)C3=O)C1=O)[C@@]1(C)O[C@H]1[C@H](C)[C@@H]1C[C@@](O)(NC(=O)O1)[C@H](OC)/C=C/C=C(\C)C2` (stereo partly drawn) showed a pKi of 9.85. Further, the pIC50 is 6.69 in data set [2] and 7.12 in data set [3].
In the same order, the values of `CO[C@H]1C(=O)[C@]2(C)[C@@H](OC)C[C@H]3OC[C@@]3(OC(C)=O)[C@H]2[C@H](OC(=O)c2ccccc2)[C@]2(O)C[C@H](OC(=O)[C@H](OC(=O)OCCSSCCCN[C@H](Cc3ccccc3)C(=O)N[C@H]3CSSC[C@@H](C(=O)N[C@H](CO)[C@@H](C)O)NC(=O)[C@H]([C@@H](C)O)NC(=O)[C@H](CCCCN)NC(=O)[C@@H](Cc4c[nH]c5ccccc45)NC(=O)[C@H](Cc4ccccc4)NC3=O)[C@@H](NC(=O)OC(C)(C)C)c3ccccc3)C(C)=C1C2(C)C` are 9.11, 6.80 and 6.82.
Taken in the same sequence, the figures for `COc1cc2cc(c1Cl)N(C)C(=O)C[C@H](OC(=O)[C@H](C)N(C)C(=O)CCC(C)(C)SSC[C@H](NC(=O)[C@@H]1CSSC[C@H](NC(=O)[C@H](N)Cc3ccccc3)C(=O)N[C@@H](Cc3ccc(O)cc3)C(=O)N[C@H](Cc3c[nH]c4ccccc34)C(=O)N[C@@H](CCCCN)C(=O)N[C@@H]([C@@H](C)O)C(=O)N1)C(N)=O)[C@@]1(C)O[C@H]1[C@H](C)[C@@H]1C[C@@](O)(NC(=O)O1)[C@H](OC)/C=C/C=C(\C)C2` were 10.12, 6.24 and 7.57.
As to `COc1cc2cc(c1Cl)N(C)C(=O)C[C@H](OC(=O)[C@H](C)N(C)C(=O)CCSSC[C@H](NC(=O)[C@@H]1CSSC[C@H](NC(=O)[C@H](N)Cc3ccccc3)C(=O)N[C@@H](Cc3ccc(O)cc3)C(=O)N[C@H](Cc3c[nH]c4ccccc34)C(=O)N[C@@H](CCCCN)C(=O)N[C@@H]([C@@H](C)O)C(=O)N1)C(=O)O)[C@@]1(C)O[C@H]1[C@H](C)[C@@H]1C[C@@](O)(NC(=O)O1)[C@H](OC)/C=C/C=C(\C)C2`, the pKi in data set [1] was 10.89. Further, the pIC50 is 5.80 in data set [2] and 6.74 in data set [3].
Taken in the same sequence, the figures for `COc1cc2cc(c1Cl)N(C)C(=O)C[C@H](OC(=O)[C@H](C)N(C)C(=O)CCSSC[C@@H](CO)NC(=O)[C@@H]1CSSC[C@H](NC(=O)[C@H](N)Cc3ccccc3)C(=O)N[C@@H](Cc3ccc(O)cc3)C(=O)N[C@H](Cc3c[nH]c4ccccc34)C(=O)N[C@@H](CCCCN)C(=O)N[C@@H]([C@@H](C)O)C(=O)N1)[C@@]1(C)O[C@H]1[C@H](C)[C@@H]1C[C@@](O)(NC(=O)O1)[C@H](OC)/C=C/C=C(\C)C2` were 10.74, 5.86 and 7.38.
Regarding `COc1cc2cc(c1Cl)N(C)C(=O)C[C@H](OC(=O)[C@H](C)N(C)C(=O)CCS)[C@@]1(C)O[C@H]1[C@H](C)[C@@H]1C[C@@](O)(NC(=O)O1)[C@H](OC)/C=C/C=C(\C)C2`, the pIC50 in data set [3] is 7.96.
In data set [1], `COc1cc2cc(c1Cl)N(C)C(=O)C[C@H](OC(=O)[C@H](C)N(C)C(=O)CCSC1CC(=O)N(CC(=O)NC[C@H](NC(=O)[C@@H]3CSSC[C@H](NC(=O)[C@H](N)Cc4ccccc4)C(=O)N[C@@H](Cc4ccc(O)cc4)C(=O)N[C@H](Cc4c[nH]c5ccccc45)C(=O)N[C@@H](CCCCN)C(=O)N[C@@H]([C@@H](C)O)C(=O)N3)C(N)=O)C1=O)[C@@]1(C)O[C@H]1[C@H](C)[C@@H]1C[C@@](O)(NC(=O)O1)[C@H](OC)/C=C/C=C(\C)C2` (stereo partly drawn) had a pKi of 9.85. Also, the pIC50 is 5.60 in data set [2] and 7.04 in data set [3].
Taken in the same sequence, the figures for `CC[C@H](C)[C@@H]([C@@H](CC(=O)N1CCC[C@H]1[C@H](OC)[C@@H](C)C(=O)N[C@H](C)[C@@H](O)c1ccccc1)OC)N(C)C(=O)[C@@H](NC(=O)[C@H](C(C)C)N(C)C(=O)OCCSSCCCN[C@H](Cc1ccccc1)C(=O)N[C@H]1CSSC[C@@H](C(=O)N[C@H](CO)[C@@H](C)O)NC(=O)[C@H]([C@@H](C)O)NC(=O)[C@H](CCCCN)NC(=O)[C@@H](Cc2c[nH]c3ccccc23)NC(=O)[C@H](Cc2ccccc2)NC1=O)C(C)C` were 9.59, 6.25 and 5.83.
Regarding `CC[C@H](C)[C@@H]([C@@H](CC(=O)N1CCC[C@H]1[C@H](OC)[C@@H](C)C(=O)N[C@H](C)[C@@H](O)c1ccccc1)OC)N(C)C(=O)[C@@H](NC(=O)[C@@H](NC)C(C)C)C(C)C` (H-[NMeV]V[Dil][Dolaproine]-X1), the pIC50 in data set [3] is 8.43.
Consider `COc1cc2cc(c1Cl)N(C)C(=O)C[C@H](OC(=O)[C@H](C)N(C)C(=O)CCSSCCC(=O)NCCCC[C@H]1C(=O)N[C@@H](Cc3ccc(O)cc3)C(=O)N[C@H](Cc3c[nH]c4ccccc34)C(=O)N[C@@H](CCCCN)C(=O)N[C@@H]([C@@H](C)O)C(=O)N[C@@H](Cc3ccccc3)C(=O)N1C)[C@@]1(C)O[C@H]1[C@H](C)[C@@H]1C[C@@](O)(NC(=O)O1)[C@H](OC)/C=C/C=C(\C)C2`, for which the negative-log Ki (pKi) in data set [1] was 10.00. The values for the pIC50 in data set [2] and in data set [3] were 6.06 and 7.22, respectively.
For the compound `COc1cc2cc(c1Cl)N(C)C(=O)C[C@H](OC(=O)[C@H](C)N(C)C(=O)CCSSCCNC(=O)[C@@H](NC(=O)[C@@H]1CSSC[C@H](NC(=O)[C@H](N)Cc3ccccc3)C(=O)N[C@@H](Cc3ccc(O)cc3)C(=O)N[C@H](Cc3c[nH]c4ccccc34)C(=O)N[C@@H](CCCCN)C(=O)N[C@@H]([C@@H](C)O)C(=O)N1)[C@@H](C)O)[C@@]1(C)O[C@H]1[C@H](C)[C@@H]1C[C@@](O)(NC(=O)O1)[C@H](OC)/C=C/C=C(\C)C2`, the Drug uptake result in data set [4] was “Active”. The figures for the pIC50 in data set [2] and in data set [3] were 6.28 and 7.36, respectively.
In the same order, the values of `COc1cc2cc(c1Cl)N(C)C(=O)C[C@H](OC(=O)[C@H](C)N(C)C(=O)CCSSCCCN[C@H](Cc1ccccc1)C(=O)N[C@H]1CSSC[C@@H](C(=O)N[C@H](C(=O)O)[C@@H](C)O)NC(=O)[C@H]([C@@H](C)O)NC(=O)[C@H](CCCCN)NC(=O)[C@@H](Cc3c[nH]c4ccccc34)NC(=O)[C@H](Cc3ccc(O)cc3)NC1=O)[C@@]1(C)O[C@H]1[C@H](C)[C@@H]1C[C@@](O)(NC(=O)O1)[C@H](OC)/C=C/C=C(\C)C2` are “Active”, 6.12 and 7.72.
